Measurements published in ChEMBL document CHEMBL1158160, “Diarylheptanoids, new phytoestrogens from the rhizomes of Curcuma comosa: Isolation, chemical modification and estrogenic activity evaluation” (2008).

Legend:
[1] = system: HeLa; test: Estrogenic activity in human HeLa cells assessed as Bcl-xL gene transcriptional activity at 10 nM after 24 hrs by RT-PCR relative to 17-beta-estradiol; type: functional
Outline: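 HeLa cells grown in DMEM with 5% FBS (37 °C, 5% CO2, 24 h), then moved to phenol red-free DMEM with 5% charcoal-stripped FBS for 24 h. Exposed to 10^-8 M compound (final) for 24 h. Controls: 10^-8 M 17β-estradiol, 0.01% DMSO. Total RNA extracted, reverse transcribed. Bcl-xL PCR: 28 cycles (94 °C 30 s, 60 °C 30 s, 72 °C 30 s), same profile as HPRT.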

[2] = system: HeLa; test: Estrogenic activity in human HeLa cells assessed as ERbeta gene transcriptional activity at 10 nM after 24 hrs by RT-PCR relative to 17-beta-estradiol; type: functional
Outline: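 Steroid-depleted HeLa cells (24 h in phenol red-free DMEM, 5% charcoal-stripped FBS) treated 24 h with compound at 10^-8 M final. 17β-Estradiol at 10^-8 M was the positive control and 0.01% DMSO the negative. RNA isolated and converted to cDNA. ERβ PCR: 32 cycles (94 °C 30 s, 56 °C 30 s, 72 °C 30 s), final extension 7 min.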

Row | Structure (SMILES) | Activity [1] [%] | Activity [2] [%]
1 | O=C(/C=C/c1ccc(O)cc1)CCCCc1ccccc1 | 74.41 | 70.33
2 | O=C(/C=C/C=C/c1ccccc1)CCc1ccc(O)cc1 | 74.54 | 87.75
3 | Oc1ccc(CC[C@@H](O)CC/C=C/c2ccccc2)cc1 | 57.73 | 52.5
4 | Oc1ccc(CC[C@@H](O)CC/C=C/c2ccccc2)cc1O | 45.98 | 51.5
5 | CO[C@@H](CC/C=C/c1ccccc1)CCc1ccccc1 | 72.5 | 74.97
6 | CC(=O)O[C@@H](/C=C/C=C/c1ccccc1)CCc1ccccc1 | 47.96 | 58.36
7 | CC(=O)Oc1ccc(CCC(=O)CC/C=C/c2ccccc2)cc1 | 75.3 | 84
8 | CC(=O)Oc1ccc(CCC(=O)/C=C/C=C/c2ccccc2)cc1 | 49.82 | 68.45
9 | COc1ccc(CCC(=O)CC/C=C/c2ccccc2)cc1 | 71.4 | 58.51
10 | COc1ccc(CCC(=O)/C=C/C=C/c2ccccc2)cc1 | 76.77 | 72
11 | C(=C\C=C\c1ccccc1)/C=C/Cc1ccccc1 | 77.5 | 76.46
12 | O[C@@H](CC/C=C/c1ccccc1)CCc1ccccc1 | 52.85 | 42.48
13 | O=C(/C=C/C=C/c1ccccc1)CCc1ccccc1 | 43.97 | 33.72
14 | O[C@@H](/C=C/C=C/c1ccccc1)CCc1ccccc1 | 62.51 | 75.42
15 | O=C(CC/C=C/c1ccccc1)CCc1ccc(O)cc1 | 78.51 | 90.56
16 | O[C@@H](CCCCc1ccccc1)CCc1ccccc1 | 40 | 37.03
17 | O=C(CCCCc1ccccc1)CCc1ccccc1 | 42.18 | 57.5
18 | O=C(CC/C=C/c1ccccc1)CCc1ccccc1 | 74.3 | 85.45
19 | O=C(/C=C/CCc1ccccc1)CCc1ccc(O)cc1 | 47.08 | 50.86
20 | CC(=O)O[C@@H](CCCCc1ccccc1)CCc1ccccc1 | 55 | 58.97
21 | CC(=O)O[C@@H](CC/C=C/c1ccccc1)CCc1ccccc1 | 71.06 | 75.5
22 | O=c1c(-c2ccc(O)cc2)coc2cc(O)cc(O)c12 [GENISTEIN] | 72.85 | 75.51
